Results from ChEMBL document CHEMBL3098083, “Curcumin glucuronides: assessing the proliferative activity against human cell lines” (Bioorg Med Chem, 2014).

What was measured:
[1] = Antiproliferative activity against human KBM5 cells after 72 hrs by MTT assay; assay type: functional, cell-based; conditions: KBM5, 72 h
How it was run: (§1)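 Cells seeded at 5 × 10^3 per well in triplicate and exposed to 1, 5, 10, 25, 50, 100 or 200 μM for 72 h at 37 °C. MTT was added for 2 h, then SDS/DMF extraction buffer overnight, and A570 was read. Results are % viability, mean ± SD. Media: KBM-5 in IMDM/15% FBS; Jurkat and U266 in RPMI 1640; A549 in DMEM/10% FBS; all with penicillin/streptomycin.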

[2] = system: KBM5; experiment: Inhibition of TNF-induced NF-kappaB activation in human KBM5 cells at 25 uM preincubated for 4 hrs followed by TNF addition measured after 30 mins by EMSA relative to control; assay type: cell-based
How it was run: (§2)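 KBM-5 cells (IMDM, 15% FBS) were pretreated 4 h, then stimulated with bacteria-derived human recombinant TNF at 0.1 nM for 30 min. Nuclear extracts (15 μg protein) were incubated with 16 fmol 32P-labelled 45-mer HIV-LTR NF-κB oligonucleotide for 30 min at 37 °C. Complexes were resolved on 6.6% native polyacrylamide gels, and bands were quantified by phosphorimaging.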

[3] = system: A549; experiment: Antiproliferative activity against human A549 cells after 72 hrs by MTT assay; assay type: functional, cell-based; conditions: A549, 72 h; how it was run: as §1
[4] = system: Jurkat; experiment: Antiproliferative activity against human Jurkat cells after 72 hrs by MTT assay; assay type: functional, cell-based; how it was run: as §1
[5] = Antiproliferative activity against human U266 cells after 72 hrs by MTT assay; assay type: functional, cell-based; conditions: U-266, 72 h; how it was run: as §1
[6] = system: KBM5; experiment: Inhibition of TNF-induced NF-kappaB activation in human KBM5 cells at 10 uM preincubated for 4 hrs followed by TNF addition measured after 30 mins by EMSA relative to control; assay type: cell-based; how it was run: as §2
[7] = system: KBM5; experiment: Inhibition of TNF-induced NF-kappaB activation in human KBM5 cells at 50 uM preincubated for 4 hrs followed by TNF addition measured after 30 mins by EMSA relative to control; assay type: cell-based; how it was run: as §2

Row | IC50 [3] | IC50 [4] | Compound | IC50 [1] | fold change (FC) [2] | IC50 [5] | fold change (FC) [6] | fold change (FC) [7]
1 | > 200 µM | > 200 µM | COc1cc(/C=C/C(O)=C/C(=O)/C=C/c2ccc(O[C@@H]3O[C@H](C(=O)O)[C@@H](O)[C@H](O)[C@H]3O)c(OC)c2)ccc1O | > 200 µM | 5.3 | > 200 µM | 5.3 | 5.1
2 | 17.3 µM | 4.29 µM | COc1cc(/C=C/C(=O)CC(=O)/C=C/c2ccc(O)c(OC)c2)ccc1O [CURCUMIN] | 3.84 µM | 1 | 7.57 µM | 3 | 0.8
3 | > 200 µM | > 200 µM | COc1cc(/C=C/C(=O)/C=C(O)/C=C/c2ccc(O[C@@H]3O[C@H](C(=O)O)[C@@H](O)[C@H](O)[C@H]3O)c(OC)c2)ccc1O[C@@H]1O[C@H](C(=O)O)[C@@H](O)[C@H](O)[C@H]1O | > 200 µM | 5.6 | > 200 µM | 5.6 | 5.5
